Published values of several laboratories.
MAOB: Amine oxidase [flavin-containing] B (MAOB, Homo sapiens, UniProt P27338)

SMILES | target | test | conditions | measurement | result
O=C(Nc1ccc(Cl)c(F)c1)c1ccc2c(c1)C(=O)NC2=O | MAOB | enzyme activity, inhibitor | 1 µM | inhibition | 87%
COc1ccc2oc(-c3ccc4nc(N)oc4c3)c/c(=N\c3ccccc3NC(=O)CCN)c2c1 | Phosphatidylinositol 3-kinase C2 domain-containing subunit gamma (PIK3C2G, Homo sapiens, UniProt O75747) | binding | 1 µM | remaining binding | 37%
Nc1ncnc2c1ncn2[C@@H]1O[C@H](COP(=O)(O)OP(=O)(O)OP(=O)(O)O)[C@@H](O)[C@H]1O | GUK1 (Homo sapiens, UniProt Q16774) | enzyme activity, substrate |  | Km | 102 µM
C1=C/COCc2cc(ccc2OCCN2CCCC2)Nc2nccc(n2)-c2cccc(c2)COC/1 | Tyrosine-protein kinase HCK (HCK, Homo sapiens, UniProt P08631) | binding | 0.1 µM | remaining binding | 100%
O=C(Nc1ccc(F)c(Br)c1)c1ccc2c(c1)C(=O)NC2=O | MAOB | enzyme activity, inhibitor | 1 µM | inhibition | 97.3%
CC(=O)ON=C1C=CC(=C(C#N)c2ccccc2)C=C1 | Receptor-interacting serine/threonine-protein kinase 3 (RIPK3, Homo sapiens, UniProt Q9Y572) | enzyme activity, inhibitor, ADP detection | 20 µM | activity vs control | 110%
CCCCC(=O)Nc1ccc(-c2ccc3ncn(CCC)c(=O)c3c2)cn1 | Serine/threonine-protein kinase NLK (NLK, Homo sapiens, UniProt Q9UBE8) | binding, competition with immobilised ligand | 0.5 µM | remaining binding | 92%
C[C@]1(O)CCCN(c2nc(Nc3ccc(S(=O)(=O)N[C@H]4CC[C@H](CN5CCN(c6ccc(C7CCC(=O)NC7=O)cc6F)CC5)CC4)cc3F)ncc2C(F)(F)F)C1 (stereo partly shown) | NUAK family SNF1-like kinase 2 (NUAK2, Homo sapiens, UniProt Q9H093) | binding, competition with immobilised ligand | 1 µM | remaining binding | 45%
NC/C(=C\F)COc1cccc(Cn2c(=S)[nH]c(=O)c3[nH]cnc32)c1 | MAOB | enzyme activity, inhibitor | 200 pM | inhibition | 29.1%
O=C(Nc1ccc(F)c(F)c1)c1ccc2c(c1)C(=O)NC2=O | MAOB | enzyme activity, inhibitor | 1 µM | inhibition | 90.6%
C#Cc1cc(-c2cc(Nc3nc(N[C@@H](C)c4ccc(F)cn4)ncc3Cl)n[nH]2)ccc1C=O | Serine/threonine-protein kinase N1 (PKN1, Homo sapiens, UniProt Q16512) | enzyme activity, inhibitor | 0.2 µM | inhibition | 38.5%
O=C(Nc1cc(Cl)cc(Cl)c1)c1ccc2c(c1)C(=O)NC2=O | MAOB | enzyme activity, inhibitor | 1 µM | inhibition | 89.3%
Cc1cc(F)cc2c(CCC(=O)N[C@@H]3C(=O)NC[C@H]3O)c(-c3ccc(F)cc3)[nH]c12 | Histamine H1 receptor (HRH1, Homo sapiens, UniProt P35367) | cell-free assay | 10 µM | inhibition | 17%
